Measurements taken from the RNAGym collection of RNA variant scans (doi:10.1126/science.aae0568).
This sample holds only a part of the variants without activity.

B1: tRNA (parent)
chain: GUUCCGUUGGCGUAAUGGUAACGCGUCUCCCUCCUAAGGAGAAGACUGCGGGUUCGAGUCCCGUACGGAACG

Variants of: B1
Test: yeast fitness relative to wild type (ratio to wild type); higher = fitter; tRNA-Arg(CCU), competitive growth, 37 C, YPD
Method in brief: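 The tRNA-Arg(CCU) gene variants were made by chemical synthesis with a 3% per-site mutation rate at 69 sites and inserted at the native genomic locus of Saccharomyces cerevisiae. After pooling, the strains were competed in YPD at 37°C for 24 hours in six parallel replicates. Gene amplicons from the start population and each end population were read by 100-nucleotide paired-end sequencing, and Darwinian fitness relative to wild type was taken from genotype frequency changes. Genotypes needed ≥ 100 starting reads, and estimates < 0.5 were set to 0.5.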

Point of comparison: GUUCCGUUGGCGUAAUGGUAGCGCGUCUUCCUCCUAAGGAGAAGACUGCGGGUUCGGGUCCCGUACGGAACG, yeast fitness 0.602. Against it:
- GUUCCGUUGGCGUAAUGGUAGCGCGUCUUCCUCCUAAGGAGAAGUCUGCGGGUUCGAGUCCCGUACGGAACG — higher, 0.86
- GUUCCGUUGGCGUAAUGGUAGCGGGUCUCCCUCCUAAGGAGAAGACUGCGGGUUCGAGUCCCGUACGGAACG — higher, 0.642
- GUUCCGUUGGCGUAAUGGUAGCGAGUCUCCCUCCUAAGGAGAAGACUGCGGGUUCGAGUCCCGUACGGAACG — higher, 0.661
- GUUCCGUUGGCGUAAUGGUAGCGCGUUUCCCUCCUAACGAGAAGACUGCGGGUUCGAGUCCCGUACGCAACG — lower, ≤ 0.5
- GUUCCGUUGGCGUAAUGGUAGCGCGUCUGCCUCCUAAGGAGAAGACGGCGGGUUCGAGUCCCGUACGGAACG — lower, ≤ 0.5
- GUUCCGUUGGCGUAAUGGUAGCGCGUCUACCUCCUAAGGAGAAGACUCCGGGUUCGAGUCCCGUACGGAACG — lower, 0.57
- GUUCCGUUGGCGUAAUGGUAGCGUGUCUCCCUCCUUAGGAGAAGACUGCGGGUUCGAGUCCCGUAUGGUACG — lower, ≤ 0.5
- GUUCCGUUGGCGUAAUGGUAGCGCGUAUCCCUCCUAAGCAGAAGACUGCGGGUUUGAGUCCCGUCCGGAACG — lower, ≤ 0.5
- GUUCCGUUGGCGUAAUGGUAGCGCGUCUGCCUCCUAAGGAGAAGACUGCGGGUUCGAGUCCCGUACGGAACG — higher, 0.625
- GUUCCGUUGGCGUAAUGGUAGCGCGUCUACCUCCUAAGGAGAAGACUGCGGGUUCGAGUCCCGUACGGAACG — higher, 0.693
- GUUCCGUUGGCGUAAUGGUAGCGCGUUUCCCUCCUAAGGAGAAGACUGCGGGUUAGAGUCCCGUACGGAACG — higher, 0.701
- GUUCCGUUGGCGUAAUGGUAGCGCGUCUUCCUCCUAAGGACGAGACUGCGGGGUCGCGUCCCGUACGGAACG — lower, ≤ 0.5
- GUUCCGUUGGCGUAAUGGUAGCGCGUCUUCUUCCUAAGGAGAAGACUGCGGGUUCGAGUCCCGUACGGAACG — lower, ≤ 0.5
- GUUCCGUUGGCGUAAUGGUAGCGCGUAUCCCUCCUAUGGAGAAGAUUGCGGGUUCGAGUCCCGUAUGGAACG — lower, ≤ 0.5
- GUUCCGUUGGCGUAAUGGUAGCGCGUGUCCGUCCUAAGGAGAAGACUGCGGGUUCGAGUCCCGUACGGAACG — lower, 0.523
- GUUCCGUUGGCGUAAUGGUAGCGCGUAUCCCUCCUAUGGAGAAGACUGCAGGUUCGAGUCCCGUACGGAACG — lower, 0.531
- GUUCCGUUGGCGUAAUGGUAGCGGGUCUCCCUCCUAUGGAGAAGACUGAGGGUUCGAGUCCCGUACGGAACG — lower, ≤ 0.5
- GUUCCGUUGGCGUAAUGGUAGCGCGUGUCCCUCCUAAGGAGAAGACUGCGGGUUCGAGUCCCGUACAGAACG — lower, ≤ 0.5
- GUUCCGUUGGCGUAAUGGUAGCGCGUCUGCCUCCUAAGGAGAAGACUGCGGGUUUGAGUCCCGUACGGCACG — lower, ≤ 0.5
- GUUCCGUUGGCGUAAUGGUAGCGCGUCUUCCUCCUAAGAAGAAGUCUGCGGGUUCGAGUCCCGUACGGAACG — lower, 0.547
- GUUCCGUUGGCGUAAUGGUAGCGCGUCUUCCUCUUAAGGAGAAGACUGCGGGUUAGAGUGCCGUACGGAACG — lower, ≤ 0.5
- GUUCCGUUGGCGUAAUGGUAGCGCGUCUUCCUCCUAAAGAGAAGACUGCGGGUUCGAGUCCUGUACCGAACG — higher, 0.629
- GUUCCGUUGGCGUAAUGGUAGCGCGUGUUCCUCCGAAGGAGAAGACUGCGGGUUCGAGUCCCGUACGGAACG — lower, 0.552
- GUUCCGUUGGCGUAAUGGUAGCGCGUUUCCCUCCUAUGGAGAAGUCUGCGGGUUCGAGUCCGGUACGGAACG — lower, ≤ 0.5
- GUUCCGUUGGCGUAAUGGUAGCGCGUCUACCUCCUAGGGAGUAGACUGCGGGUUCGAGUCCCGUACGGAACG — lower, 0.516
- GUUCCGUUGGCGUAAUGGUAGCGAGUCUCCCUCCUAAGGAGAUGACUGCGGGUUCGUGUCCCGUAAGGAACG — lower, 0.574
- GUUCCGUUGGCGUAAUGGUAGCGCGUGUCCCUCCUAAGGAGAAGACUGUGGGUUCGAGUCCCGUACGGAACG — lower, 0.557
- GUUCCGUUGGCGUAAUGGUAGCGUGUCUCCCUUCUAAGGAGAAGACUGCGGGUUCGAGUCCCGUACGGAACG — lower, ≤ 0.5
- GUUCCGUUGGCGUAAUGGUAGCGGGUCUCCCUCCUAAGGAGAAGACUCCGGGUUCGAGUCCCGUACGGAACG — lower, ≤ 0.5
- GUUCCGUUGGCGUAAUGGUAGCGCGUAUCCCUCCUUAGGGGAAGACUGCGGGUUCGAGUCCCGUACGGAACG — lower, 0.587
- GUUCCGUUGGCGUAAUGGUAGCGGGUCUCCGUCCUAAGGAGAUGACUGCGGGUUCGAGUCCCGUACGGAACG — lower, ≤ 0.5
- GUUCCGUUGGCGUAAUGGUAGCGCGUAUCCCUCCUAUGGAGAAGACUGCAGGUUCGAGUCCCGUAUGGAACG — lower, ≤ 0.5
- GUUCCGUUGGCGUAAUGGUAGCGCGUCUGCCUCCUAAGGAGAAGACUGCGGGUUCGAGUCCCGUUCUGAACG — lower, ≤ 0.5
- GUUCCGUUGGCGUAAUGGUAGCGCGUAUCCCUCCUAAGGAGAAGACUGCGGGUUCGAGUCCCGUACCGAACG — lower, ≤ 0.5
- GUUCCGUUGGCGUAAUGGUAGCGCGUAUCCCUCGUAAAGAGAAGACUGCGGGUUCGAGUCCCCUACGGAACG — lower, ≤ 0.5
- GUUCCGUUGGCGUAAUGGUAGCGUGUCUCCCUCCUAAGGAGAACACUGCGGGUUCGAGUCCCGUACGGAACG — lower, 0.583
- GUUCCGUUGGCGUAAUGGUAGCGCGUCUUCCUCCUAAGGAGAAGUCUGCGGGUUCGAGUCCCGUACUGAACG — lower, ≤ 0.5
